Most compounds without a hit are left out; they make up all but 1.7% or so of the library.
SR-BI DiI-HDL act: SR-BI HDL lipid transfer activation; CHO ldlA[mSR-BI] cells, DiI-HDL uptake fluorescence, 3 h; 100 = double the neutral-control signal; activation, % at 12.5 µM; actives 0.096% (n = 320,000); AID 504775;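 active = mean replicate activation of at least 60% and every replicate at or above 60%; inconclusive = mean or all-replicate condition met, but not both; inactive = mean below 60% and not all replicates reaching 60%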;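 also: 0% = median plate neutral-control signal and 100% = twice that signal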
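Material: SR-BI-overexpressing, LDLR-lacking CHO cells | Dosing: Single compound concentration, delivered by pin transfer | Probe or stimulus: Labelled HDL, 10 µg/mL | Signal: Bottom-read cell fluorescence after medium removal, ex 550/em 595 nm | Schedule: 3 h, 37 °C | Evaluation: HDL uptake via cellular fluorescence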
SR-BI HDL uptake: blocks mouse SR-BI lipid uptake from DiI-HDL | Q61009 | ldlA[mSR-BI] CHO cells, DiI-HDL uptake fluorescence, 3 h | inhibition, % at 12.5 µM | actives 0.96% (n = 320,000);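 active = mean replicate inhibition of at least 70% and a set share of replicates each scoring 70 or more; inconclusive = meets just one of the two criteria; inactive = fails both criteria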;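 also: 0% = median of neutral control wells and 100% = median of positive control wells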
Target sequence (Q61009 whole entry, looked up): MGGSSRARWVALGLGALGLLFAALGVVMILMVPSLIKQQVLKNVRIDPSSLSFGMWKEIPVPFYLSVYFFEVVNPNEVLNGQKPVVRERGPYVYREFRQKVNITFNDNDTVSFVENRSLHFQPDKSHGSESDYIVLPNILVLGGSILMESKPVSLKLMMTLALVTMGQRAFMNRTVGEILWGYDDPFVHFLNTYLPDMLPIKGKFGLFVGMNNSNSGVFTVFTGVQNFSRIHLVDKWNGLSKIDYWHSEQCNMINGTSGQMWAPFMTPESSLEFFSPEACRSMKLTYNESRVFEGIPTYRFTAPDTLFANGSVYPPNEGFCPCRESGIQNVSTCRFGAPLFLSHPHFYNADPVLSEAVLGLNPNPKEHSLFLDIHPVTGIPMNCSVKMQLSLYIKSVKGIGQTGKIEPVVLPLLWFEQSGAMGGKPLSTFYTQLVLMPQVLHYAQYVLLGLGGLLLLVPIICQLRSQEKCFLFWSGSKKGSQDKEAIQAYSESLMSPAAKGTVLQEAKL
Vif imaging: HIV Vif inhibition; actives 0.35% (n = 340,000); inhibition, % at 7.49 µM; HEK293T cells, Vif self-association by quenched fluorescence, imaging, 24 h; AID 602346; in the data active = inhibition above about 50%, passing the limit was not always enough; inconclusive = no clear call, values can overlap the other calls; inactive = below about 31%
CaV13 ICDI inh: Primary screen for inhibitors of IQ motif and Ca2+-dependent inactivation inhibitor domain binding in CACNA1D, Förster resonance energy transfer in living cells, …; AID 743397; actives 0.098% (n = 340,000); HEK cells, CFP/YFP FRET ICDI-IQ, plate reader, 10 min; percent FRET-ratio fall versus neutral wells; inhibition, % at 12.3 µM;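 active = mean replicate inhibition of at least 30% and at least 1% of replicates passing that level; inconclusive = only one of the two criteria is met; inactive = neither criterion is met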;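 also: 0% = median of the neutral control wells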
NTR1 ag: agonists of human neurotensin receptor NTR1. actives 0.17% (n = 330,000). activation, % at 20 µM. P30989. NTR1-U2OS beta-arrestin-GFP spot imaging, agonist mode;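 active = activation at or above 40% of the spot to cytoplasm intensity ratio, with at least 20 cells analyzed; inconclusive = wells under 20 cells, flagged as cytotoxic or low count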;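 also: 0% = DMSO without peptide and 100% = 100 nM NTR1 peptide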
V-ATPase pHluor: regulators of yeast V-ATPase proton transport; S. cerevisiae, pHLuorin cytosolic pH fluorescence; AID 504577; response, % at 10 µM; actives 0.37% (n = 350,000); in the data active = response mostly above about 7.3%, no sharp cut-off; inactive = mostly below about 5.4%; also: actives read high
VATPase regulator: yeast V-ATPase proton transport regulation; shares compounds with V-ATPase pHluor; S. cerevisiae pHLuorin cytosolic pH; response, % at 10 µM; actives 2% (n = 980); AID 602197; in the data active = response above about 24%;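 also: plate controls were vehicle wells for no effect and positive control wells for full effect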
Numbers without * were called inactive; ? = inconclusive; / = no result given.

SMILES	SR-BI DiI-HDL act	SR-BI HDL uptake	Vif imaging	CaV13 ICDI inh	NTR1 ag	V-ATPase pHluor	VATPase regulator
O=C(CN1C(=O)NC2(CCCC2)C1=O)NCCc1ccc(F)cc1	7	-7	-1	-5	0	11*	1
COc1ccc(-n2c(C)cc(-c3csc(N)n3)c2C)cc1	-6	6	6	-10	1	-2	/
Cc1ccc(CN2CCNC(=O)C2CC(=O)N(C)CCc2ccccc2)cc1 (stereo not given)	8	-8	-3	-10	0	11*	1
CC(=O)N/C(=C\c1ccccc1)C(=O)N1CCOCC1	-8	8	1	-3	-1	10*	2
COc1ccccc1NC(=O)C(C)OC(=O)CCCOc1ccccc1 (stereo not given)	-7	7	2	-14	-1	11*	-2
COC(=O)Cn1c(O)c(N=NC(=O)CNC(=O)c2ccc3c(c2)OCCO3)c2ccccc21	21	-21	-7	-2	1	0	/
O=C(CCNS(=O)(=O)c1c(Cl)cccc1Cl)OCC(=O)c1ccccc1	15	-15	28	-3	-1	1	/
O=C(Nc1ccc(-c2cn3c(n2)SCC3)cc1)c1ccc2ccccc2n1	-55	55	-7	-11	11	0	/
COCCN(Cc1ccccc1)C(=O)c1c(C)nn(-c2ccccc2)c1C	19	-19	-3	-3	-2	9.2*	0
COC(=O)C1=C(C)N(CCc2ccc(OC)c(OC)c2)C(=O)/C1=C\c1ccc(O)cc1	-4	4	4	-3	6	-4	/
Cc1ccc(Cl)cc1NC(C#N)c1ccccc1 (stereo not given)	-10	10	0	-5	1	-4	/
CC(C)(C)C(=O)Nc1ccc(S(=O)(=O)N2CCCC2)cc1	3	-3	4	0	0	8.5*	0
COc1ccc(C(=O)CSc2nccn2C)c(OC)c1	-18	18	0	-8	0	-4	/
CC(C)(C)n1cnc(C(N)=O)c1N	7	-7	-2	-4	0	9.5*	2
COc1nc(N(C)C)nc(N(C#N)S(=O)(=O)c2ccc(C)cc2)n1	27	-27	5	-21	-1	11*	-4
CN(C(=O)c1cccc(NC(=O)Cc2ccc(NC(=O)C3CCN(C(=O)C4CC4)CC3)cc2)c1)C1CCCC1	-38	38	9	-10	/	-3	/
C/C=C/c1ccc(OCCCNC)c(OC)c1	7	-7	2	-4	-2	3	/
CCOC(=O)Cc1nc2ccccc2n(CC#N)c1=O	29	-29	6	-38	0	1	-53
CCCn1c(=O)c2sccc2n2c(CCCC(=O)NC3CCN(Cc4ccccc4)CC3)nnc12	16	-16	-1	-5	1	10*	-1
COc1cc(CCC(=O)NCc2ccc3c(c2)OCO3)cc(OC)c1OC	-6	6	11	-5	0	1	/
CCOc1ccc(CCNC(=O)CSc2cc(=O)n(CC)c3ccccc23)cc1OCC	-52	52	-18	-7	4	14*	-3
C=CC[C@@H](CC(=O)N(CCO)Cc1ccccc1)C(=O)N[C@@H](C)COC(=O)[C@@H](CC=C)CC(=O)OC(C)(C)C	17	-17	-6	-6	-1	14*	5
COC(=O)c1cnc(SCc2ccc(Cl)cc2)n1C	-3	3	7	2	0	6.3*	2
CC1CCCN(CCC(=O)c2ccc(Br)cc2)C1 (stereo not given)	14	-14	11	/	1	8.8*	16
CCOC(=O)Cn1c(=O)c(-c2ccccc2NC)nc2ccccc21	-17	17	8	/	0	-1	1
SMILES	SR-BI DiI-HDL act	SR-BI HDL uptake	Vif imaging	CaV13 ICDI inh	NTR1 ag	V-ATPase pHluor	VATPase regulator
Cc1onc(NC(=O)c2ccc(Cl)cc2Cl)c1Br	13	-13	1	-4	2	-1	/
COC(=O)C1=C(C)N(C)C(=NCc2ccc(OC)cc2)NC1c1cccc(Cl)c1 (stereo not given)	/	/	/	-5	/	/	/
Cc1ccc(NC(=O)CS(=O)Cc2nc(-c3ccc(C)cc3)oc2C)cc1 (stereo not given)	-9	9	-13	-7	-1	11*	3
O=C(Sc1nnc(-c2ccccc2)o1)N1c2ccccc2Sc2ccccc21	7	-7	0	-2	6	-1	-2
O=c1c2ccccc2ncn1-c1ccc(Cl)cc1	7	-7	-5	-5	-1	-4	4
Cc1ccc(/C=N/NC(=O)c2nnn(-c3nonc3N)c2-c2cccs2)cc1	-10	10	0	-14	7	2	/
O=[N+]([O-])c1ccc(C2CNC(c3ccccc3)O2)cc1 (stereo not given)	19	-19	-10	-8	-1	7.1*	4
CCc1cc(-c2cnnn2Cc2ccc3ccccc3c2)ccc1-c1cn(CC(C)C)nn1	/	/	/	-10	/	7.2*	1
Cc1cccc(N2CCN(C(=O)c3cc(=O)[nH]c4ccccc34)CC2)c1C	-5	5	0	-2	2	14*	2
COC(=O)Cn1c2ccc(F)cc2c2nc(C)sc21	5	-5	1	-4	0	1	/
CCOC(=O)COn1c(=O)c[n+]([O-])c2ccccc21	/	/	3	-4	1	15*	-1
CCCCCOc1ccc(C(C)(O)C(CN2CCOCC2)c2ccccc2)cc1 (stereo not given)	/	/	1	-18	13	14*	-1
O=C(Nc1cnccn1)Nc1cccc(Cl)c1Cl	-5	5	-1	1	-2	-3	/
CSc1ccccc1C(=O)N1CCC2(CC1)CC(=O)c1ccccc1O2	16	-16	1	-6	1	-5	/
Clc1ccccc1OCCCOc1cccc2cccnc12	1	-1	5	-20	2	12*	20
COc1cccc(NC(=O)Nc2nnc(-c3ccccc3SCc3ccccc3)s2)c1	-47	47	-3	0	1	-3	/
O=C(COC(=O)CCc1c[nH]c2ccccc12)Nc1ccccc1	20	-20	-1	-1	1	-1	/
C[C@H](CO)N1C[C@H](C)[C@@H](CN(C)S(=O)(=O)c2ccc(F)cc2)Oc2ccc(NC(=O)Nc3ccc(C(F)(F)F)cc3)cc2C1=O	43	-43	24	-12	1	-3	/
CCN1/C(=C/C=C/C=C/c2sc3ccccc3[n+]2CC)Sc2ccccc21	/	/	/	/	19	/	/
Cc1ccc(S(=O)(=O)N2CCN(C(=O)CSCc3ccc(C(C)C)cc3)CC2)cc1	8	-8	-5	-5	9	1	/
